Test results published in ChEMBL document CHEMBL4513216, “Probing the Open Global Health Chemical Diversity Library for Multistage-Active Starting Points for Next-Generation Antimalarials” (ACS Infect Dis, 2020).

experiment: Toxicity liver stage against HepG2, at 10uM; type: cell-based; design: test concentration 10 uM, cell line HepG2-A16-CD81EGFP; settings: human, HepG2-A16-CD81EGFP cells; read-out: INHIBITION
Method in brief: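 Uninfected HepG2-A16-CD81EGFP cells, 3 × 10^3 per well, 1536-well, plated on prespotted compound at 10 μM final, parasite-free screening media added to match infected plates; puromycin 10 μM positive, DMSO 0.5% negative; run in parallel with 48 h PbLuc assay at 37 °C, 5% CO2; viability by CellTiter-Glo luminescence, normalized to controls.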

In order of falling cytotoxicity at 10 µM:
1. Cc1ncc(C(=O)N2C[C@@H]3CC[C@H]2CN(S(=O)(=O)N(C)C)C3)c(C)n1  16.9%
2. COCCN1C(=O)[C@@H]2CC[C@H]1CN(C(=O)CCc1n[nH]c(C)c1C)C2  13.5%
3. CCOCc1nc2c(c(N3CCCn4nc(C)cc4C3)n1)CCNCC2  11.3%
4. Cc1cnc(C(=O)N2CCN(C(=O)C(C)C)[C@@H]3CS(=O)(=O)C[C@@H]32)cn1  7.91%
5. CCCc1cc(CNC2CCN(c3nc(C)cc(C)n3)CC2)on1  7.51%
6. O=C(CCC1CCN(C2CSCCSC2)CC1)NCC1CCCO1 (stereo unspecified)  6.5%
7. CC(=O)N1CCc2[nH]cnc2C12CCN(C(=O)CCn1cccn1)CC2  5.71%
8. Cc1cc(C)c2c(NC(C)c3nncn3C3CCCC3)ncnc2n1 (stereo unspecified)  5.01%
9. COc1cc(N2CCN(Cc3ccc(C)o3)C(CCO)C2)nc(N)n1 (stereo unspecified)  2.8%
10. Cn1ccnc1CN(CCO)C(=O)C1CCN(C(=O)C2CC2)CC1  2.55%
11. O=C(c1cccc(C2CCNC2)c1)N1CCC(N2CCC(O)CC2)CC1 (stereo unspecified)  2.18%
12. c1ccc(OCCSC2=NCCN2)cc1  1.52%
13. CC(=O)NCC1CCC2(CCN(c3ncnc4oc(C)nc34)CC2)O1 (stereo unspecified)  1.32%
14. CCc1cc(CN(C)C(=O)c2cnc3c(c2)nc(N)n3CC)on1  1.3%
15. Cc1ccc(C(=O)N2CCC(c3nccn3Cc3ccncc3)CC2)s1  1.2%
16. COCc1cccc(CNC(=O)CN2CCCC2c2noc(C)n2)c1 (stereo unspecified)  0.762%
17. COCC1CCN(C(C(=O)O)c2c(F)cccc2OC(C)C)CC1 (stereo unspecified)  0.515%
18. CNc1ncc(CN(C)C(=O)c2ccccc2C2CCNC2)cn1 (stereo unspecified)  0.272%
19. Cc1nccc(N2CCC(=O)N(Cc3ccc(F)cc3)C(C(C)C)C2)n1 (stereo unspecified)  -0.449%
20. O=C(c1cccnc1)N1CC[C@H](OCC2CC2)[C@@H]1Cc1cccnc1  -0.53%
21. N#Cc1ccccc1C(=O)N1C[C@@H](CN2CCOCC2)[C@@H](CO)C1  -1.06%
22. CCC[C@H]1CN(S(C)(=O)=O)C[C@@H]1NC(=O)COC(C)C  -1.09%
23. C[C@@H]1C[C@H]2CN(Cc3nccs3)C[C@H]2O1  -1.22%
24. Cc1csc(CN(C)C(=O)c2cccc(CCC(C)(C)O)c2)n1  -2.32%
25. CC(Cn1ccnc1)NC(=O)C1(c2ccc3c(c2)OCCO3)CCCC1 (stereo unspecified)  -2.5%
26. Cc1nn(CCC(=O)NC(C(=O)O)c2c(C)n[nH]c2C)c(C)c1C (stereo unspecified)  -2.72%
27. OCC1(Cc2ccc(F)cc2F)CCCN(Cc2ccncc2)C1 (stereo unspecified)  -3.44%
28. CN1CCOC(CNCc2coc(-c3cccs3)n2)C1 (stereo unspecified)  -3.71%
29. O=C(NCCc1cccnc1)C1CCCN(Cc2ccco2)C1 (stereo unspecified)  -3.98%
30. O=C(c1ccccn1)C1CCCN(c2nccc(CCC(F)(F)F)n2)C1 (stereo unspecified)  -4.27%
31. CCN(C)CC(=O)N1CCN(Cc2ccccc2)[C@@H]2CS(=O)(=O)C[C@@H]21  -5.18%
32. O=C(c1ccc(-n2cnnc2)cc1Cl)N1CCCC2(CCNC2)C1 (stereo unspecified)  -5.32%
33. COc1ccc(-c2cc(CN)nc3ccnn23)cc1  -5.75%
34. CN(C)C[C@H]1C[C@@H]2CN(C(=O)c3ccno3)C[C@@H]2O1  -6.32%
35. Cc1cc(C)n(-c2ccc(CNCc3ccc(C)o3)cn2)n1  -6.57%
36. Cc1nc(CN2CCCC2Cn2cncn2)no1 (stereo unspecified)  -7.01%
37. CN(CCc1ccccc1)Cc1cc(C(=O)N2CCCC2(C)C)no1  -9.18%
38. Cc1nc(C)n(CC2CCCCN2CC(=O)NC2CCOCC2)n1 (stereo unspecified)  -9.32%
39. CN1CCO[C@@H]2CN(C(=O)COc3cccc(Cl)c3)C[C@@H]2C1  -9.58%
40. Cc1ccc(CN2CCc3ncc(CNS(C)(=O)=O)n3CC2)o1  -9.9%
41. c1ccc(CN2CCCC2Cn2cncn2)nc1 (stereo unspecified)  -10.8%
42. CCc1c(C)sc(NC(=O)CN2CCN(CC)CC2)c1C(=O)OC  -11.1%
43. CCc1cc(NCCNc2cccnc2)n2nccc2n1  -11.9%
44. COc1cccc(-c2noc(-c3ccc(NCC(C)C)nc3)n2)c1OC  -12.2%
45. CCc1nccn1C1CCCN(C(=O)c2ccc3c(c2)OCO3)C1 (stereo unspecified)  -12.6%
46. CC(C)Oc1cccc(Cc2nc3c([nH]2)CCCNC3=O)c1  -12.9%
47. CCCSc1ncc(-c2nccn2CCO)cn1  -12.9%
48. O=C1CCC(=O)N1c1nn(Cc2ccccc2)cc1Cl  -14.4%
49. CC(C)[C@H]1COC(=O)N1Cc1nccn1C1CC1  -15.4%
50. Cc1ccsc1CN(CCN(C)C)Cc1ccccn1  -16.1%
51. COc1cccc(CNC(C)c2ccc(-n3ccnc3)cc2)c1OC (stereo unspecified)  -35.1%
52. CC(=O)N[C@@H]1CN(c2nc(C(N)=O)cs2)C[C@H]1c1ccc(C)o1  -41.2%
53. Cc1cc(N2CCN(C(=O)CCc3scnc3C)CC2)cc(C)n1  -48.4%
54. Cc1noc(C)c1CN1CCOCC12CCN(c1cnccn1)CC2  -101%
55. O=C(NCc1ccccn1)[C@@]12CCO[C@@H]1CCN(C1CCCC1)C2  -105%
56. O=C(COC[C@@]12CCC[C@@H]1CN(C1CCCC1)C2)N1CCCC1  -112%
